# Shown are actives, neighbours in structure and some others; about 2.5% of the full set was active somewhere.
# TRPC6 act – mouse TRPC6 channel activation; Q61143; HEK293-TRPC6 membrane potential dye fluorescence; stronger effect = higher value; B-score at 10 µM; hit rate 0.13% among 310,000;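 active means B-score of the integrated fluorescence ratio above library mean plus 3 SD, and starting fluorescence ratio within library mean plus 5 SD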;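 further: higher score means more depolarization so channel activation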
# TRPC4 agonist – activators of mouse TRPC4 channel; hit rate 0.49% among 310,000; HEK293 TRPC4beta/mu-opioid, Fluo4 calcium fluorescence; stronger effect = higher value; Q9QUQ5; B-score at 10 µM;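 active means B-score above 5 SD of library B-scores, and initial fluorescence ratio not above library mean plus 5 SD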;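 further: positive B-score marks a calcium rise read as TRPC4 activation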
# Target sequence (Q9QUQ5 whole entry, looked up): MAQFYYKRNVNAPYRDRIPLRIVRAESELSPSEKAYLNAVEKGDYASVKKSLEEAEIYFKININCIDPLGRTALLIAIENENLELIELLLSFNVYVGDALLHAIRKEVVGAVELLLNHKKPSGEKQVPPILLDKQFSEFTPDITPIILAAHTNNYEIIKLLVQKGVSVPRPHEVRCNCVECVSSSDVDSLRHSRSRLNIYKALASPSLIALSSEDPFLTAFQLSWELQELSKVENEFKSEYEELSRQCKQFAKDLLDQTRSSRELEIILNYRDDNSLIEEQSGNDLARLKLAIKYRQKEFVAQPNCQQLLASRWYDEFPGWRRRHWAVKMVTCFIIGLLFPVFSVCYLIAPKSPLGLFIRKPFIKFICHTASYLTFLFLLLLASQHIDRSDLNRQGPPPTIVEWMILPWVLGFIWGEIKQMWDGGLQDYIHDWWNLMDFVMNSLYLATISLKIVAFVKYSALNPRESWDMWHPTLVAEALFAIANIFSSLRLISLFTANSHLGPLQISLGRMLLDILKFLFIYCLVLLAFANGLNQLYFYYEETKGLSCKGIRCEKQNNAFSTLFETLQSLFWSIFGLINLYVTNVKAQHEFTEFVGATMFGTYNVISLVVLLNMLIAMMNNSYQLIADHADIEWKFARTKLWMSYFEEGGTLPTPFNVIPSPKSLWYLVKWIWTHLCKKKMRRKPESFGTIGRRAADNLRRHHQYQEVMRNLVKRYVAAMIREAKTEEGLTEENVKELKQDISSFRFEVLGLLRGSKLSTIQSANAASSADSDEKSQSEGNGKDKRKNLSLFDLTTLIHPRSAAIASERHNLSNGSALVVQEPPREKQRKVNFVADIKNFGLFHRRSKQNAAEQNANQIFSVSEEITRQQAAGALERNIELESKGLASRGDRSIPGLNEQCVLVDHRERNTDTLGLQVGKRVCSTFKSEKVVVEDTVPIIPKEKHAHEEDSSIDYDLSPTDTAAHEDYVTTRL
#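 Technique: kinetic Fluo4 calcium fluorescence; Test system: TRPC4beta and mu-opioid receptor HEK293 stable cells; Measure: B-scored integrated calcium fluorescence ratio; Benchmarks: low control buffer alone, high control maximal DAMGO; Schedule: 45 min room-temperature Fluo4 loading, 110 s read.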
# TRPC4 inh – TRPC4 (mouse) channel inhibition; Q9QUQ5; HEK293 TRPC4beta/mu-opioid, DAMGO-evoked Fluo4 calcium flux; stronger effect = lower value; B-score at 10 µM; hit rate 0.39% among 300,000; AID 2247;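 active means B-score over 3 SD under the library average, no early fluorescence shift, positive overall ratio signal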
#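 test system = HEK293 cells with stable TRPC4beta plus mu-opioid receptor expression | detection = Fluo4 Ca2+ flux fluorescence | read-out = integrated fluorescence ratio relative to baseline, converted to per-well B score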
# TRPC4 potent – allosteric potentiators of mouse TRPC4 channel | B-score at 10 µM | Q9QUQ5 | HEK293 TRPC4beta/mu-opioid, DAMGO EC20, Fluo-4 Ca2+ flux; stronger effect = higher value | AID 2227 | hit rate 0.42% among 310,000;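 active means B-score of calcium response area above 5 SD of library B-scores, with initial fluorescence ratio within 5 SD of library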;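 further: B-score of integrated fluorescence ratio over time as area under calcium response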
# Platelet DG rel – modulates dense granule release in human platelets. AID 1663. hit rate 0.22% among 300,000. human platelet-rich plasma, SFLLRN dense granule ATP release, luminescence. inhibition, %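 (compounds screened at 7.5 µM in platelet-rich plasma)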;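 active means mean replicate score, as percent of positive control, at or above 50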
# TRPC6 inhibitor – mouse TRPC6 channel inhibition. hit rate 1.1% among 310,000. B-score at 10 µM. HEK293-TRPC6, membrane potential dye, ACh-evoked depolarization; stronger effect = lower value;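 active means B-score under library mean minus 3 SD, initial fluorescence not abnormally high, positive integrated signal ratio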;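 further: B-score derived from integrated fluorescence ratio over the kinetic read; more negative B-score means stronger inhibition of depolarization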
# Starred values were filed as active, the others as inactive; i = inactive; . = no result shown.
SMILES,TRPC6 act,TRPC4 agonist,TRPC4 inh,TRPC4 potent,Platelet DG rel,TRPC6 inhibitor
Cc1nc2c(c(=O)c3ccccc3n2C)c(=O)n1C1CCCCCC1,i,i,i,i,-15.5,i
O=[N+]([O-])c1ccc(-c2ccc(/C=N/n3cnnc3)o2)c(Br)c1,i,i,i,i,-5.1,i
O=c1c2ccccc2nnn1CSc1nnc(-c2cccnc2)n1-c1ccccc1F,i,i,i,i,-26.5,i
c1ccc(CN2CCN(c3nc(N4CCOCC4)c4ccccc4n3)CC2)cc1,i,i,i,i,-0.2,-5.48*
Cc1cccc(-n2cc(-c3ccccc3)c3c(NN4CCOCC4)ncnc32)c1,i,i,i,14*,2.5,i
OCCN(CC#CC(O)(c1ccccc1)c1ccccc1)CCO,i,i,i,i,4.4,i
Cc1ccc(C(=O)NCC(=O)OCc2csc(-c3ccccc3)n2)cc1,i,i,i,i,-5.4,i
O=C(NCc1ccccc1)c1c(Cl)nc(Cl)c(Cl)c1Cl,i,i,-6*,i,22.2,i
Cc1ccc(C(C)C)c(OCCCCN2CCNCC2)c1,i,i,i,18*,0.8,i
Cn1c(=O)c2c(nc(SCC(=O)NCc3ccc4c(c3)OCO4)n2Cc2ccc(Cl)cc2)n(C)c1=O,i,i,i,i,0.0,i
O=C(NCc1ccco1)c1cc2ccc(O)cc2oc1=O,i,i,i,i,70.3*,i
COCCN(C(=O)COC(=O)c1cccnc1SC)c1c(N)n(Cc2ccccc2)c(=O)[nH]c1=O,i,i,i,i,-5.6,i
Cn1cc(/C=C(\NC(=O)c2ccccc2)C(=O)N2CCOCC2)c2ccccc21,i,i,i,i,3.2,i
Cc1cc(C)c(NC(=O)Cn2nnc(C(=O)NCc3ccc4c(c3)OCO4)c2N)c(C)c1,i,i,i,i,-4.2,i
CC1CCCC(C)N1/N=C/c1ccccc1Br (configuration not stated),i,i,i,i,5.1,i
Cc1ccc(Nc2nc(N)c([N+](=O)[O-])c(N3CCOCC3)n2)cc1,i,i,i,i,2.3,i
CCOc1ccc(N2C(=O)C3=C(C(c4ccc(Cl)cc4)=NCCN3)C2c2cccnc2)cc1 (configuration not stated),i,i,i,i,26.4,i
Cc1nc2nc(-c3ccc(Cl)cc3)nn2c(C)c1Cl,i,i,i,i,5.4,i
CCC(C)NCC(O)(c1ccc(Cl)cc1)c1ccc(Cl)cc1 (configuration not stated),i,i,i,i,-4.1,i
COc1cc(OC)cc(C(=O)Nc2ccc(Nc3ccccc3)cc2)c1,i,i,i,i,-2.6,-5.05*
Cc1ccccc1OCCCCCn1ccnc1,i,61*,i,i,10.2,i
O=C(NCCC(=O)N1CCC2(CC1)NCCc1[nH]cnc12)c1ccc(Br)cc1,i,i,i,i,-0.4,i
Cn1c2ccccc2c(=O)c2c(=O)n(C3CCCCC3)c(-c3ccco3)nc21,i,116*,i,i,41.9,i
COc1ccc(-c2cc(C(F)(F)F)nc(S(=O)(=O)CCC(=O)N3CCOCC3)n2)cc1,i,i,i,i,133.8*,i
O=C(c1ccccc1)c1cc2ccc(O)cc2oc1=O,i,i,i,i,94.6*,i
CN(C)CCNc1nc(-c2ccccc2)nnc1C(F)(F)F,i,i,i,i,.,i
CCOc1ccc(-n2cc(-c3ccccc3)c3c(N4CCOCC4)ncnc32)cc1,i,i,i,16*,-6.9,i
Cc1ccsc1/C=C(\C#N)C(=O)Nc1c(C)n(C)n(-c2ccccc2)c1=O,i,i,i,11*,-17.0,i
CN(CCOc1ccccc1)C(=O)c1cc(S(=O)(=O)N2CCCCC2)ccc1Cl,i,i,i,i,1.2,i

# Screening results: PubChem, several laboratories
